In article PMC6931396 (Journal of medicinal chemistry, 2019):
Blank lines part the entries; values can stand above or below the compound they belong to.

Columns and labels:
[1] = tested on: TOPFlash luciferase reporter (three wild-type Tcf4 binding sites) in β-catenin activated HEK293 cells; test: TOPFlash luciferase reporter assay; format: cell-based; settings: 24 h
Procedure, shortened: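 HEK293 cells were co-transfected with FuGENE 6, using 45 ng TOPFlash or FOPFlash reporter plus 135 ng pcDNA3.1-β-catenin. Cells were grown 24 h in DMEM with 10% FBS at 37 °C, then treated with test compound at various concentrations. After 24 h, luciferase activity was read by a dual-luciferase system, normalized, and compared with DMSO-treated cells. Triplicate; unpaired two-tailed t-test.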

[2] = unless converted into the ester form; previous study; cited from earlier work
[3] = biological target: T1, β-catenin/Tcf PPI (human β-catenin residues 138–781 / fluorescein-labeled human Tcf4 residues 7–51) (Homo sapiens, UniProt P35222); format: binding
T1 sequence (P35222 138-781): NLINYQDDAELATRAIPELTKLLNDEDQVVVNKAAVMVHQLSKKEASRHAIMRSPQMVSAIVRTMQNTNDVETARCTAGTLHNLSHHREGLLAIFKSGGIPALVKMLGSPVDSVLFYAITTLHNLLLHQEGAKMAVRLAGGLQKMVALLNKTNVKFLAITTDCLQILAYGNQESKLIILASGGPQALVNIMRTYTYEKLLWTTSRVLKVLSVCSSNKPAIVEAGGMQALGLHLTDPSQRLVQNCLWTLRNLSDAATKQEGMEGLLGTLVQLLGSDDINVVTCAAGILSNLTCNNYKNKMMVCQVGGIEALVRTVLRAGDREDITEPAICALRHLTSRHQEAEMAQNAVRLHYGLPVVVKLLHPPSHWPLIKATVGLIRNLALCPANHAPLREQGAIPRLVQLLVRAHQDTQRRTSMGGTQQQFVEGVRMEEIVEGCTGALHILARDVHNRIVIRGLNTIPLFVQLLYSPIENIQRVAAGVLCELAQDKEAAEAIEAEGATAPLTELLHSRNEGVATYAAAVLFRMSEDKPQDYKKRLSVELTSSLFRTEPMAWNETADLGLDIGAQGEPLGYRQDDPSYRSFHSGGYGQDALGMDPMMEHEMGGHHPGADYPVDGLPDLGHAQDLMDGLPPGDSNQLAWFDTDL

SW480 cells = test: HPLC–MS based cell bioavailability assay; format: in vitro ADME; settings: for cell-bound concentration: 37 °C, 3 h incubation in 5 mL DMEM with 10% FBS, input concentration 25 μM
[4] = tested on: β-catenin/Tcf PPI in HCT116 cells; test: Co-IP in HCT116 cells, β-catenin/Tcf; format: cell-based; settings: HCT116 cells treated 24 h
[5] = tested on: β-catenin/E-cadherin PPI in HCT116 cells; test: Co-IP in HCT116 cells, β-catenin/E-cadherin; format: cell-based; settings: concentrations sufficient to disrupt β-catenin/Tcf PPI
[6] = tested on: β-catenin/APC PPI in HCT116 cells; test: Co-IP in HCT116 cells, β-catenin/APC; format: cell-based; settings: concentrations sufficient to disrupt β-catenin/Tcf PPI
TNBC MDA-MB-231 cells [7] = test: Scratch wound healing assay; format: cell-based, human; settings: 10 μM, 10% serum, mitomycin 10 μg/mL, 14 h
Procedure, shortened: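 Wounds were scraped with a sterile 200 µL pipette tip into ~70–80% confluent MDA-MB-231 monolayers. Cells were kept in DMEM with 10% FBS plus 10 µg/mL mitomycin to block proliferation, with test compound or vehicle (0.2% DMSO). Wounds were imaged immediately and at 14 h. […] Mean ± SD, n=3.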

TNBC MDA-MB-231 cells [8] = test: Matrigel invasion assay; format: cell-based, human; settings: 10 μM, 24 h

SMILES: CCOC(=O)CC[C@H](NC(=O)[C@H](CC(=O)OCC)NC(=O)[C@H](Cc1ccc2ccccc2c1)NC(=O)c1cc2cc(OC)ccc2[nH]1)C(=O)OC [(Et)-15]
- TOPFlash luciferase activity ([1]; concentration of up to 200 μM): did not inhibit

SMILES: COC(=O)[C@H](CCC(=O)O)NC(=O)[C@H](CC(=O)O)NC(=O)[C@H](Cc1ccc2ccccc2c1)NC(=O)Cc1cc2cc(Cl)ccc2[nH]1 [Compound 1]
- activity in cell-based assays [2]: almost inactive

SMILES: COC(=O)[C@H](CCC(=O)O)NC(=O)[C@H](CC(=O)O)NC(=O)[C@H](Cc1ccc2ccccc2c1)NC(=O)Cc1c[nH]c2ccc(Cl)cc12 [Compound 2]
- inhibitory potency for β-catenin/Tcf PPI in words [3]: great loss of potency

SMILES: COC(=O)[C@H](CCC(=O)O)NC(=O)[C@H](CC(=O)O)NC(=O)[C@H](Cc1ccc2ccccc2c1)NC(=O)Cc1c[nH]c2cc(Cl)ccc12 [Compound 3]
- inhibitory potency for β-catenin/Tcf PPI in words [3]: great loss of potency

SMILES: COC(=O)[C@H](CCC(=O)O)NC(=O)[C@H](CC(=O)O)NC(=O)[C@H](Cc1ccc2ccccc2c1)NC(=O)c1cc2c(Cl)cc(Cl)cc2[nH]1 [Compound 19]
- potency improvement over 9 [3]: ~ 3 fold

SMILES: O=C(O)CC[C@H](NC(=O)[C@H](CC(=O)O)NC(=O)[C@H](Cc1ccc2ccccc2c1)NC(=O)c1cc2cc(Cl)ccc2[nH]1)C(=O)Nc1ccccc1 [Compound 21, (S)-4-((S)-3-Carboxy-2-((S)-2-(5-chloro-1H-indole-2-carboxamido)-3-(naphthalen-2-yl)propanamido)propanamido)-5-oxo-5-(phenylamino)pentanoic Acid]
- potency improvement over 9 [3]: 3.4 fold

- cell-bound concentration (SW480 cells): 0.17 nmol/million SW480 cells
SMILES: O=C(O)CC[C@H](NC(=O)[C@H](Cc1nn[nH]n1)NC(=O)[C@H](Cc1ccc2ccccc2c1)NC(=O)c1cc2cc(Cl)ccc2[nH]1)C(=O)Nc1ccc(OC(F)(F)F)cc1 [Compound 53, (S)-4-((S)-2-((S)-2-(5-Chloro-1H-indole-2-carboxamido)-3-(naphthalen-2-yl)propanamido)-3-(2H-tetrazol-5-yl)propanamido)-5-oxo-5-((4-(trifluoromethoxy)phenyl)amino)pentanoic Acid]

SMILES: NC(=O)CC[C@H](NC(=O)[C@H](Cc1nn[nH]n1)NC(=O)[C@H](Cc1ccc2ccccc2c1)NC(=O)c1cc2cc(Cl)ccc2[nH]1)C(=O)Nc1ccc(OC(F)(F)F)cc1 [Compound 55, (S)-2-((S)-2-((S)-2-(5-Chloro-1H-indole-2-carboxamido)-3-(naphthalen-2-yl)propanamido)-3-(2H-tetrazol-5-yl)propanamido)-N^1-(4-(trifluoromethoxy)phenyl)pentanediamide]
- TOPFlash luciferase activity ([1]; different concentrations): suppressed the TOPFlash luciferase activities in dose-dependent manners

SMILES: CCOC(=O)CC[C@H](NC(=O)[C@H](Cc1nn[nH]n1)NC(=O)[C@H](Cc1ccc2ccccc2c1)NC(=O)c1cc2cc(Cl)ccc2[nH]1)C(=O)Nc1ccc(OC(F)(F)F)cc1 [Compound 56, Ethyl (S)-4-((S)-2-((S)-2-(5-Chloro-1H-indole-2-carboxamido)-3-(naphthalen-2-yl)propanamido)-3-(2H-tetrazol-5-yl)-propanamido)-5-oxo-5-((4-(trifluoromethoxy)phenyl)amino)-pentanoate]
- TOPFlash luciferase activity ([1]; different concentrations): suppressed the TOPFlash luciferase activities in dose-dependent manners
- inhibition of β-catenin/Tcf PPI (co-IP) [4]: dose-dependently inhibited
- effect on β-catenin/E-cadherin PPI (co-IP) [5]: had no effect
- effect on β-catenin/APC PPI (co-IP) [6]: had no effect
- inhibition of TNBC cell migration (TNBC MDA-MB-231 cells [7]): effectively inhibit
- inhibition of TNBC cell invasion (TNBC MDA-MB-231 cells [8]): effectively inhibit
- cell-bound concentration (SW480 cells): 1.4 nmol/million SW480 cells
- transformation into 53 (SW480 cells; 24 h incubation with SW480 cells in 5 mL DMEM with 10% FBS): did not transform into 53
